# MEKK3 PB1 HTS = raises or lowers MEK5 binding to the human MEKK3 PB1 domain | Q99759 | bead-based flow cytometry, Alexa488-MEK5 binding to MEKK3; actives lie on both sides; 0 = blocked by unlabeled MEK5, 100 = vehicle | binding response (% of control), % at 10 µM | 1.4% of 290,000 active | AID 1529;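 active = binding response more than 3 SD above or below the average of its plate-row segment, actives on both sides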;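 also: Alexa488 bead fluorescence after subtracting the streptavidin-only scavenger bead signal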
# Target sequence (Q99759 whole entry, looked up, the tested form may be a part): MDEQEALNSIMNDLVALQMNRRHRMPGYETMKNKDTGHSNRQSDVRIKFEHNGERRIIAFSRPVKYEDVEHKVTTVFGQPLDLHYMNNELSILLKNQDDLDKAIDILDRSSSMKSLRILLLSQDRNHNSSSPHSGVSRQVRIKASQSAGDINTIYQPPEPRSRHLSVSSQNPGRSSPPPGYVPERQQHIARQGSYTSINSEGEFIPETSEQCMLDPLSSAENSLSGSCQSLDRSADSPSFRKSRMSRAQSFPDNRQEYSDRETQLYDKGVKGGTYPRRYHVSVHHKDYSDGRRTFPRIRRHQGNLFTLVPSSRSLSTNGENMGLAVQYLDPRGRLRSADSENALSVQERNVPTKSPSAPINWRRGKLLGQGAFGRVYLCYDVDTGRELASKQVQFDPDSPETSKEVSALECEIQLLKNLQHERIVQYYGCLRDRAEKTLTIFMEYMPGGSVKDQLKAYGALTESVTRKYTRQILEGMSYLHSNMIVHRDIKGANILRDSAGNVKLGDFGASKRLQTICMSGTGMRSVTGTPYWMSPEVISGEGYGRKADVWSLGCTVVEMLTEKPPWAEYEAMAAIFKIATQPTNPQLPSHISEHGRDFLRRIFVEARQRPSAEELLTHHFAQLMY
# UCH37 DUB inh = blocks the human deubiquitinase UCH37; Q9Y5K5; purified proteasome/UCH37, Ub-AMC cleavage fluorescence; inhibition, % (no concentration beside the values); 0.33% of 330,000 active;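 active = mean inhibition over replicate wells above about 20%, limit read from the data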
#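 Material: Human UCH37 enzyme supplied as purified proteasome complex | Schedule: 30 min compound-proteasome preincubation then 25 min substrate reaction, room temperature | Detection: AMC fluorescence from Ub-AMC cleavage, excitation 355 nm, emission 460 nm | Benchmarks: Wells without proteasome as full block, compound-free enzyme plus substrate as uninhibited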
# Rce1 inh = inhibitors of yeast Ras-converting enzyme; yeast membranes, quenched prenylated peptide cleavage fluorescence; Q03530; 0.27% of 290,000 active; calls only; AID 2563;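 active = fall in fluorescence gain of 50% or more versus controls, with final raw signal at or below 3038400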
# MEKK2 WT-MEK5 = raises or lowers MEK5 binding to wildtype human MEKK2 PB1 domain | Q9Y2U5 | bead flow cytometry, Alexa488-MEK5 binding to MEKK2 WT; actives lie on both sides | binding response (% of control), % at 10 µM | 1.1% of 290,000 active; in the data active = binding response below about 67% or above about 130%
# MEKK2mut PB1 HTS = signal of MEK5 binding to mutant human MEKK2 PB1 domain; bead flow cytometry, Alexa488-MEK5 binding to MEKK2 mutant; percent response, % at 10 µM; 0.35% of 290,000 active; AID 1530; in the data active = percent response above about 24%, passing the limit was not always enough
# T cell modulator = T cell immune modulators affecting CD8 T cell-vesicle binding; 2C CD8+ T cell-vesicle binding, flow cytometry; active compounds read low; response (vesicle binding), % at 7 µM; 0.068% of 330,000 active;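 active = response, share of CD8 T cells binding vesicles, and their 90th percentile fluorescence all below set limits, cut at about 80% in these data, passing the limit was not always enough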;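 also: values below 100% mean blocked vesicle binding to the CD8+ T cells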
#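 Material: murine 2C transgenic CD8+ T lymphocytes / Also added: QL9-peptide-loaded Drosophila micro-vesicles bearing Ld, ICAM-1 and B7-1 / Schedule: binding step 1.5 h, 37 °C, antibody labelling 20 min, ice / Signal: flow cytometry, PE anti-B7-1 (FL2) versus Alexa647 anti-CD8 (FL8), PFA-fixed / Evaluation: percent CD8+ FL2 mean versus row control / Benchmarks: naked versus QL9-loaded vesicles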
# MEKK2wt confirm = raises or lowers MEK5 binding to wildtype human MEKK2, retest; AID 1892; bead flow cytometry, Alexa488-MEK5 binding to MEKK2 WT; actives lie on both sides; shares compounds with MEKK3 PB1 HTS; 2.4% of 5,900 active; binding response (% of control), % at 10 µM; in the data active = binding response below about 16% or above about 210%; inactive = in between
# MEKK2mut-MEK5 = signal of MEK5 binding to mutant human MEKK2, retest. shares compounds with MEKK3 PB1 HTS. bead flow cytometry, Alexa488-MEK5 binding to MEKK2 mutant. percent response, % at 10 µM. 2% of 5,900 active. AID 1893; in the data active = percent response mostly above about 71%, no sharp cut-off; inactive = mostly below about 38%;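 also: higher means compound restores mutant binding toward wildtype level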
# MEKK3-MEK5 inh = confirmation of inhibitors of MEK5 binding to human MEKK3; shares compounds with MEKK3 PB1 HTS; bead flow cytometry, Alexa488-MEK5 binding to MEKK3; active compounds read low; binding response (% of control), % at 10 µM; 1.8% of 5,900 active; AID 1894;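 active = binding response below 72% of control, or above a set upper limit, though filed actives all read lower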;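 also: lower values mean stronger disruption of MEK5 binding to MEKK3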
# Hits are given with their value; 0 = inactive; - = not tested or not shown; + = active, no number; [ ] = dose if it differs, or a comment. Sampled rows, rich in hits. Any-hit rate of the full collection: about 2.5%.
SMILES,MEKK3 PB1 HTS,UCH37 DUB inh,Rce1 inh,MEKK2 WT-MEK5,MEKK2mut PB1 HTS,T cell modulator,MEKK2wt confirm,MEKK2mut-MEK5,MEKK3-MEK5 inh
CC(=O)NS(=O)(=O)c1ccc(N=c2ssc3c2-c2cc(C)ccc2NC3(C)C)cc1,129,-,0,0,0,0,0,0,0
CS(=O)(=O)Nc1ccc(C2=NN(S(C)(=O)=O)C(c3ccc4c(c3)OCO4)C2)cc1 (stereo not given),6.0[inhibitor],0,0,-,-,0,0,0,0
Cc1cc2c(=O)n(Cc3ccco3)c(SCC(=O)NCc3ccco3)nc2s1,2.0[inhibitor],0,0,2.0[inhibitor],0,0,0,0,0
CCN(CC)CCN(C(=O)c1ccc2c(c1)CCCC2)c1nc2ccc(F)cc2s1,0,0,0,154,0,0,0,0,0
CS(=O)(=O)N1CCN(c2ccccc2NC(=O)Cc2ccccc2)CC1,0,0,0,0,0,0,-,-,-
S=c1[nH]c(-c2ccccc2)cn1N=Cc1cccs1,-,0,-,-,-,-,-,-,-
CCCCCOc1ccc(/C(C)=N/NC2=NCCN2)cc1,0,-,0,148,0,0,0,0,0
CN1CCN(c2ccc(C(F)(F)F)cc2NC(=O)Nc2ccccc2)CC1,0,0,0,150,0,0,0,0,0
CCN(CC)CCN(C(=O)c1ccc2ccccc2c1)c1nc2cc3c(cc2s1)OCO3,0,0,+,135.0,0,0,0,0,0
O=C(Cn1cccc1C(=O)c1ccccc1)NCCN1CCCCCC1,0,0,0,171.0,25.0,0,0,0,0
CSc1cccc(NC(=S)N(CCCN2CCCC2)Cc2cccs2)c1,0,0,0,0,0,0,-,-,-
COc1ccc(C(C)=NNS(=O)(=O)c2ccccc2)cc1OC,-,0,-,-,-,-,-,-,-
O=C1CCCc2nc(NCc3ccco3)ncc21,0,0,0,0,24,0,0,0,0
CCCCC(=O)NCCNc1nc2c(c(=O)n(C)c(=O)n2C)n1Cc1ccc(F)cc1,0,0,0,0,0,0,-,-,-
COc1cccc(C2=NO[C@@H]3C(=O)N(Cc4ccccc4)C(=O)[C@H]23)c1OC,128,0,-,0,0,0,0,0,0
O=C(Cn1cccc1C(=O)c1ccccc1)NCCN1CCOCC1,0,0,0,0,0,0,-,-,-
Cc1ccc(NC(=O)CN(C)S(=O)(=O)c2cccc3cccnc23)c(C)c1,134,0,0,0,0,0,0,0,0
Cc1nnc2sc(-c3ccc(NC(=O)c4ccc(-c5ccc(Cl)cc5Cl)o4)cc3)nn12,77[inhibitor],0,0,0,0,0,0,0,0
Cc1ccc2nc(Cc3ccc(N)cc3)[nH]c2c1,0,0,0,0,0,0,-,-,-
CCOc1ccc(C=NNC(=O)c2cc(-c3ccccc3)nc3ccccc23)cc1O,-,0,-,-,-,-,-,-,-
Oc1cccc(/C=N\Nc2nncc(-c3ccccc3)n2)c1,0,-,0,0,0,0,-,-,-
Cc1ccc(/C=C2/NC(=O)N(Cc3ccccc3)C2=O)o1,0,0,0,2.0[inhibitor],0,0,0,0,0
COc1ccc(/C=C(/NC(=O)c2ccccc2)C(=O)N/N=C/c2ccncc2)cc1,2.0[inhibitor],-,-,2.0[inhibitor],0,0,0,0,0
Clc1ccc(OCCCNCc2ccccc2)c2ccccc12,0,0,-,253,28,0,0,0,0
O=C(Cc1cccs1)N/N=C/C=C/c1ccccc1,129.0,-,0,0,0,0,0,0,0
SMILES,MEKK3 PB1 HTS,UCH37 DUB inh,Rce1 inh,MEKK2 WT-MEK5,MEKK2mut PB1 HTS,T cell modulator,MEKK2wt confirm,MEKK2mut-MEK5,MEKK3-MEK5 inh
COc1cccc(NC(=O)C(=O)NN=C(C)CC(=O)Nc2ccc(NC(C)=O)cc2)c1,-,0,-,-,-,-,-,-,-
CC12CCC(=O)N1C(C(=O)OCC(=O)Nc1ccc(S(N)(=O)=O)cc1)CS2 (stereo not given),0,0,0,49.0[inhibitor],0,0,0,0,0
CC(C)(C)c1ccc(S(=O)(=O)N2CC(C(=O)O)Oc3ccc(Cl)cc32)cc1 (stereo not given),0,0,0,0,0,0,-,-,-
CCOc1cccc2sc(N(CCN(C)C)C(=O)c3ccc(Br)s3)nc12,0,0,0,0,0,0,-,-,-
O=C(CSc1nc2cc(S(=O)(=O)N3CCOCC3)ccc2o1)NC1CCCc2ccccc21 (stereo not given),2.0[inhibitor],0,0,3.0[inhibitor],0,0,0,0,0
CCC(=NNC(=O)c1ccccc1Cl)c1ccc(Br)s1,-,0,-,-,-,-,-,-,-
CSc1nc(-c2ccccc2)nn1C(=O)c1ccco1,1.0[inhibitor],0,0,1.0[inhibitor],0,0,0,0,0
Cc1ccc(/C=N/NC(=O)c2cccc([N+](=O)[O-])c2)o1,133,-,0,0,0,0,0,0,0
COc1cccc2c1NC(C(=O)O)C1CC=CC21 (stereo not given),0,0,0,29[inhibitor],0,0,0,0,0
O=C(CN1C(=O)c2cccc([N+](=O)[O-])c2C1=O)N1CCN(c2ccc(F)cc2)CC1,47.0[inhibitor],-,0,0,0,0,0,0,0
CCOC(=O)N1CCC(N(CCN(C)C)C(=S)Nc2ccccc2C)CC1,130,0,0,0,0,0,0,0,0
COc1ccccc1C(=O)NCC(=O)Nc1cccnc1,0,0,0,0,0,0,-,-,-
Cc1ncc([N+](=O)[O-])n1Cc1ccccc1,0,0,0,0,0,0,-,-,-
CN(C)CCCNCCNC(=O)C=NO,-,0,-,-,-,-,-,-,-
COc1cc(/C=C2\SC(=O)N(CCN)C2=O)ccc1OS(=O)(=O)c1cc(C)ccc1C,0,0,0,178,0,-,0,0,0
CC(C)CC(=O)/C(=C/c1ccc(N(C)C)cc1)n1cncn1,69.0[inhibitor],0,0,37.0[inhibitor],0,0,0,0,0
CCOC(=O)CN1C(=O)S/C(=C/c2cccc([N+](=O)[O-])c2O)C1=O,0,0,0,0,0,0,-,-,-
NC(=O)c1cc2ccccc2oc1=NNC(=O)c1ccccc1O,-,0,-,-,-,-,-,-,-
CCOc1ccc(C=NNC(=O)c2nnn(-c3nonc3N)c2-c2ccc(OCC)cc2)cc1,-,0,-,-,-,-,-,-,-
COc1cccc(C=NNC(=O)C(C)Sc2ccccc2)c1 (stereo not given),-,0,-,-,-,-,-,-,-
O=C(NN=Cc1ccco1)c1cc(C2CC2)[nH]n1,-,0,-,-,-,-,-,-,-

# Screening data: PubChem, several laboratories
